Calls of active or inactive are those of the source. No cut-off for these calls is given here.
Experiments:
[1] = molecular target: T1, Hexokinase-4 (Homo sapiens) (UniProt P35557); experiment: Activation of human recombinant glucokinase assessed as concentration required for 1.5 fold increase in enzymatic activity
T1 sequence (whole entry): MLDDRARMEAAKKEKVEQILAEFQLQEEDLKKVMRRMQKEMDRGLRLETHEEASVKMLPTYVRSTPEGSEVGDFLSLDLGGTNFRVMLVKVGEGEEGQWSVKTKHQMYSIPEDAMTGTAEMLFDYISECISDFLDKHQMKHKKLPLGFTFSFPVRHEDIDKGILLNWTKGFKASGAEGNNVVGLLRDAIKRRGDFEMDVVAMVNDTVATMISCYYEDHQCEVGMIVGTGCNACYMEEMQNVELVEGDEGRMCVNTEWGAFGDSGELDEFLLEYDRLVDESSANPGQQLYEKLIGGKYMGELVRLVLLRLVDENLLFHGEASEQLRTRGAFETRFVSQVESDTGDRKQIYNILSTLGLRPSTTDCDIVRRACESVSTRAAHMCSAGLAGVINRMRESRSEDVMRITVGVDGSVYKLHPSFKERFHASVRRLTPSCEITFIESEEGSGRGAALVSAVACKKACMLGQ
Method in brief: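 Human recombinant GK; activator at fixed concentrations from ∼0.010 to 30 μM, each in duplicate, with glucose held at 5 mM. SC1.5 is the activator concentration giving a 1.5-fold rise in enzymatic activity over untreated GK. Assay CV was about 15%.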

[2] = tested on: Mus musculus; experiment: Antidiabetic activity in po dosed DIO C57Bl/6J mouse assessed as reduction of fasting and postprandial glucose level administered 1 hr before glucose challenge by OGTT; format: functional, organism-based
Method in brief: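 Male DIO C57Bl/6J mice were fasted overnight and dosed orally at 5, 10 or 15 mg/kg in Gelucire44/14:ethanol:PEG400 (4:66:30 v/w/v). An oral glucose challenge of 1 g/kg followed 1 h later. Tail-snip blood glucose was read on a YSI analyzer up to 120 min. Food was withheld throughout; n = 6 per time point; means ± SD; Student's t test.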

[3] = tested on: Liver microsomes; experiment: Drug degradation in human liver microsomes assessed as formation of metabolite 2 level at 20 uM after 30 mins by LCMS/MS analysis; format: ADME, Microsome; conditions: 0.5 h
Method in brief: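 Pooled human liver microsomes at 1 or 2 mg/mL protein in 0.1 M potassium phosphate pH 7.4 with 3 mM MgCl2, 1 mM EDTA and 1 mM NADPH. Substrate was 20 μM C-14 labelled compound, with 1% methanol final. Incubation ran 30 min after a 5 min preincubation and was stopped with ice-cold methanol or 50% aqueous TFA.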

Activity [1] | Drug metabolism [3] | Structure (SMILES) | Activity [2]
2.37 µM |  | CS(=O)(=O)c1ccc([C@@H](CC2CCC(O)C2)C(=O)Nc2cnccn2)cc1Cl (mixture of isomers) | 
1.4 µM | < 10 ng/mL | CNC(=O)c1cnc(NC(=O)C(CC2CCCC2)c2ccc(S(C)(=O)=O)cc2)s1 (racemic) | 
1.38 µM |  | CS(=O)(=O)c1ccc(C(CC2CCCC2)C(=O)Nc2ccc3ccccc3n2)cc1 (racemic) | 
0.12 µM |  | CS(=O)(=O)c1ccc(C(CC2CCCC2)C(=O)Nc2ccc3ccccc3n2)cc1Cl (racemic) | 
1.21 µM |  | CS(=O)(=O)c1ccc(C(CC2CCCC2)C(=O)Nc2ccccn2)cc1 (racemic) | 

Second part, the compound before the results:

Structure (SMILES) | Activity [1] | Drug metabolism [3] | Activity [2]
CS(=O)(=O)c1ccc([C@@H](CC2CCCC2)C(=O)Nc2cnccn2)cc1Cl | 0.14 µM |  | Active
CS(=O)(=O)c1ccc([C@@H](CC2CCCC2=O)C(=O)Nc2cnccn2)cc1Cl (mixture of isomers) | 0.19 µM |  | 
CS(=O)(=O)c1ccc([C@@H](CC2CCCC2O)C(=O)Nc2cnccn2)cc1Cl (mixture of isomers) | 2.73 µM |  | 
CS(=O)(=O)c1ccc(C(CC2CCCC2)C(=O)Nc2ncc(Br)s2)cc1 (racemic) | 0.135 µM | 42.7 ng/mL | 
CS(=O)(=O)c1ccc(C(CC2CCCC2)C(=O)Nc2ncc(C(N)=O)s2)cc1 (racemic) | 0.734 µM | < 10 ng/mL | 
CS(=O)(=O)c1ccc(C(CC2CCCC2)C(=O)Nc2ncc([N+](=O)[O-])s2)cc1 (racemic) | 4.17 µM | < 10 ng/mL | 
CS(=O)(=O)c1ccc(C(CC2CCCC2)C(=O)Nc2nc(CCO)cs2)cc1 (racemic) | 0.667 µM | 167.3 ng/mL | 
CS(=O)(=O)c1ccc(C(CC2CCCC2)C(=O)Nc2nc(CO)cs2)cc1 (racemic) | 0.48 µM | 88.7 ng/mL | 
CS(=O)(=O)c1ccc(C(CC2CCCC2)C(=O)Nc2ncc(Cl)s2)cc1 (racemic) | 0.148 µM | 48 ng/mL | 

— ChEMBL document CHEMBL2163188, “Discovery of piragliatin--first glucokinase activator studied in type 2 diabetic patients” (J Med Chem, 2012)
